High-throughput results deposited in PubChem by The Scripps Research Institute Molecular Screening Center.
The list is not random: actives were taken first. Their share in the collection is about 1.9%.
M5 antag: CHRM5 antagonism in calcium assay; CHO-hM5 cells, Fluo-8 calcium fluorescence, ACh EC80; P08912; AID 624040; inhibition, % at 3 µM; actives 0.59% (n = 360,000);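 active = inhibition above a per-plate cutoff, the mean of that plate's test compounds plus 3 SD, cut at about 27% in these data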;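 note: 0% = acetylcholine EC80 with DMSO and 100% = DMSO without agonist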
M5 ag: agonists of human muscarinic M5 receptor (CHRM5); CHO-K1 hM5 cells, Fluo-8 calcium fluorescence; 0% DMSO wells, 100% maximal acetylcholine response; activation, % at 3 µM; AID 624037; actives 0.19% (n = 360,000); P08912;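 active = activation above the run's mean over test compounds plus 3 SD, cut at about 23% in these data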;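 note: signal is peak over basal fluorescence ratio across the kinetic read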
CHRM4 PAM: positive allosteric modulators of human muscarinic M4 receptor | P08173 | actives 0.4% (n = 360,000) | activation, % at 3 µM | CHO-K1 hM4/Gqi5, Fluo-8 calcium fluorescence, ACh EC20; 0% = ACh EC20, 100% = maximal ACh;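 active = activation above its plate's cutoff, the mean activation of sample wells plus 3 SD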
Target sequence (P08173 whole entry, looked up): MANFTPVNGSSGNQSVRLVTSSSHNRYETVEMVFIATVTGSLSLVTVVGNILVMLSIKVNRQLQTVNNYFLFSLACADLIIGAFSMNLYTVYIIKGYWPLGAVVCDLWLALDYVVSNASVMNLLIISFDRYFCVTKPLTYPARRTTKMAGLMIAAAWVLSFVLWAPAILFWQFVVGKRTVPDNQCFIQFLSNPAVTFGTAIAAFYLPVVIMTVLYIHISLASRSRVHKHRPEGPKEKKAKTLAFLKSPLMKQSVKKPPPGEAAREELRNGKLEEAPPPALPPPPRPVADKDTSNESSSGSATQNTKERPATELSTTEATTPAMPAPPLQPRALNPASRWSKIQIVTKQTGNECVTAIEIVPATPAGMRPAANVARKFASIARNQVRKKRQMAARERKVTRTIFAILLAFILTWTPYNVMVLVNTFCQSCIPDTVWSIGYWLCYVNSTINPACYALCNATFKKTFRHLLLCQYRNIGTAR
CHRM5 PAM: potentiates acetylcholine response at human M5 receptor; P08912; CHO-K1 hM5, Fluo-8 calcium, ACh EC20 PAM; 0% = ACh EC20, 100% = ACh EC100; activation, % at 3 µM; actives 0.3% (n = 360,000); AID 624038;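 active = activation above the run cutoff, the mean activation of all test compounds plus 3 SD, cut at about 18% in these data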
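system = human M5 receptor in CHO-K1 cells | compound = one concentration, 3 µM final (nominal) | schedule = Post-acetylcholine fluorescence recording 140 s | signal = Fluo-8 calcium dye fluorescence, kinetic read | benchmarks = low control EC20 acetylcholine (0%), high control EC100 acetylcholine (100%) | repeats = singlicate, one well per test compound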
CHRM4 antagonist: CHRM4 antagonism in calcium assay; P08173; AID 624125; CHO-hM4 cells, ACh EC80, Fluo-8 calcium fluorescence; inhibition, % at 3 µM; actives 0.73% (n = 360,000);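 active = inhibition above its plate's cutoff, the mean inhibition of sample wells plus 3 SD, cut at about 27% in these data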;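 note: 0% = acetylcholine EC80 with DMSO and 100% = DMSO without agonist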
CHRM4 agonist: CHRM4 agonism in calcium assay; CHO-K1 hM4/Gqi5, Fluo-8 calcium fluorescence; vehicle 0%, full acetylcholine response 100%; activation, % at 3 µM; actives 0.14% (n = 360,000); P08173;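 active = activation above the run mean over all test wells plus 3 SD, cut at about 32% in these data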;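 note: peak over basal fluorescence ratio per well then scaled between controls; 0% = DMSO wells and 100% = acetylcholine at EC100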
* marks the source's active call; other numbers are inactive results.

SMILES	M5 antag	M5 ag	CHRM4 PAM	CHRM5 PAM	CHRM4 antagonist	CHRM4 agonist
CN(C)c1ccc(NC(=O)CSc2nc(C3CC3)nc3ccccc23)cc1	3	0	5	3	-8	0
COc1cc(/C=N/NC(=O)c2[nH]nc3c2CCc2ccccc2-3)ccc1O	-1	3	-3	-5	-5	6
CN1CCc2cccc3c2C1Cc1ccc(O)c(O)c1-3 (stereo not drawn)	4	36*	-8	-7	5	3
CSc1cccc(NC(=S)N2CCCN(Cc3ccccc3F)C2)c1	15	-9	-3	-9	2	9
COc1ccc(N2C(=O)CSC23C(=O)N2c4c(cccc43)C(C)=CC2(C)C)cc1 (stereo not drawn)	-3	-5	-8	4	4	-2
Cc1cc(=O)n2nc(N3CCCC3C(=O)NCCCN3CCCCC3)sc2n1 (stereo not drawn)	13	0	3	19*	-6	0
Nc1ncnc2c1ncn2[C@@H]1O[C@H](C(=O)N[C@@H](CO)Cc2ccccc2)[C@@H](O)[C@H]1O	-2	3	3	0	-4	1
CCOCCCNC(=O)C(c1ccc(C)cc1)N(Cc1ccc2c(c1)OCO2)C(=O)CNC(C)=O (stereo not drawn)	2	2	24*	4	-2	2
O=C(Nc1ccc(Cl)cc1)c1ccc(CN2CCc3ccccc3C2)cc1	4	-8	-8	-2	12	3
O=C(Nc1ccccc1N1CCCC1)c1ccc([N+](=O)[O-])cc1Cl	-15	-4	25*	9	-16	1
O=C(O)COCC(=O)N1CCN(C(c2ccccc2)c2ccccc2)CC1	40*	-16	-50	-31	41*	16
Oc1cccc(C=NN=C2c3ccccc3-c3ccccc32)c1	0	2	-4	2	0	2
O=C1CSC(c2ccccn2)N1c1ccccc1F (stereo not drawn)	30*	-1	6	-6	-5	0
O=C(N/C(=C/c1ccc(Cl)cc1)c1nc2ccccc2[nH]1)c1ccco1	-5	3	-10	-1	0	3
COc1cc2c(cc1OC)CN(C(=O)C1CCCN1S(=O)(=O)c1ccc(F)cc1)CC2 (stereo not drawn)	1	-1	17*	-1	-13	3
C/C(=N\Nc1nnc(-c2ccccc2)c(-c2ccccc2)n1)c1cccc([N+](=O)[O-])c1	0	3	-3	2	-7	0
COc1cc2c(cc1OC)C1(CCCC1)CNC2c1cccc([N+](=O)[O-])c1 (stereo not drawn)	-10	0	-3	2	9	1
CCOC(=O)C1CCN(Cc2cc(Cl)c3ccccc3c2O)CC1	10	6	-4	7	29*	1
CCOc1ccc(CCNC(=O)CCNC(=O)c2ccco2)cc1OCC	7	-4	19*	4	-8	1
CCn1c(C)c(C(C)=O)c(N2CCN(c3ccc(F)cc3)CC2)nc1=S	2	-6	11	14	5	2
CCCCn1c(N)c(N(CCOC)C(=O)COC(=O)/C=C/c2ccc(Br)cc2)c(=O)[nH]c1=O	6	2	-1	1	2	0
O=C(CCNc1cccc(F)c1)c1cccc([N+](=O)[O-])c1	8	-10	-8	-9	-14	1
O=C1S/C(=C\c2ccc(Cl)cc2)C(=O)N1CCn1cnnn1	-11	3	4	6	-9	8
Cc1occc1C(=O)NC(C)C(C)(C)C (stereo not drawn)	10	-1	15	-3	29*	2
COc1ccc(N2CC(C(=O)Nc3c4c(nn3-c3ccc(OC)cc3)CS(=O)(=O)C4)CC2=O)cc1 (stereo not drawn)	-15	-2	20*	-2	-11	0
CC1CCN(CCNC(=O)c2ccc3c(=O)n(Cc4ccc(Cl)cc4)c(=S)[nH]c3c2)CC1	17	2	-22	-15	29*	59*
c1ccc(COc2ccc(CNCc3cccs3)cc2)cc1	5	-10	-27	-10	33*	7
